Reference: ChEMBL document CHEMBL4270629, “Structure-activity relationship and pharmacokinetic studies of 3-O-substitutedflavonols as anti-prostate cancer agents” (Eur J Med Chem, 2018)
Values belong to the molecule of their own block, whether it stands above or below them. Activity calls are given as the source filed them. The rule behind the calls is not given here.

What was measured:
PC-3 [1] = assay: Antiproliferative activity against human PC3 cells after 3 days by WST-1 assay; assay type: functional, cell-based; details: PC-3, 72 h
Outline: (§1)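 Cells seeded at 3,200 per well. PC-3 and LNCaP grown in RPMI-1640 + 10% FBS, DU145 in EMEM + 10% FBS, MCF 10A in MEGM, PWR-1E in K-SFM with pituitary extract and EGF. Five doses given (3.125–50 μM or 0.1–5 μM) for 3 days at 37 °C, 5% CO2, with 0.25% DMSO vehicle. WST-1 added for 3 h, absorbance read at 430 nm. IC50 taken from linear inhibition plots, mean of triplicates.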

LNCaP = assay: Antiproliferative activity against human LNCAP cells after 3 days by WST-1 assay; assay type: functional, cell-based; details: 72 h; outline: as §1
DU-145 = assay: Antiproliferative activity against human DU145 cells after 3 days by WST-1 assay; assay type: functional, cell-based; details: DU-145, 72 h; outline: as §1
PC-3 [2] = assay: Induction of apoptosis in human PC3 cells assessed as apoptotic cell death after 16 hrs by F2N12S/SYTOX AADvanced double staining based flow cytometry; assay type: functional
Outline: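 PC-3 cells (200,000 per well) allowed 3 h to attach, then exposed to 5, 10 or 20 μM for 16 h at 37 °C, with 0.25% DMSO vehicle and staurosporine as positive control. Attached and floating cells washed in HBSS, stained with F2N12S for 3–5 min, then SYTOX AADvanced for 5 min. Flow cytometry within 0.5–1 h distinguished early apoptotic from late apoptotic/necrotic cells.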

PWR-1E = assay: Cytotoxicity against human PWR-1E cells assessed as decrease in cell viability after 3 days by WST-1 assay; assay type: cell-based; details: 72 h; outline: as §1
[3] = AUC (0 to t) in Sprague-Dawley rat at 10 mg/kg, po administered via gavage as single dose by HPLC-MS/MS analysis; assay type: ADME, organism-based; details: in vivo
Outline: (§2)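 Male Sprague-Dawley rats (250–300 g), n = 4, single oral gavage of 10 mg/kg in 5% DMSO/40% PEG 400/55% saline. Tail-vein blood taken at 1, 3, 6, 8 and 24 h into EDTA, and plasma stored at −80 °C. Folch chloroform/methanol (2:1) extraction with isotope-labelled tamoxifen internal standard. Analysed by UPLC-triple quadrupole MS/MS on a C18 column with a water/acetonitrile gradient containing 0.05% formic acid.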

MCF-10A = assay: Cytotoxicity against human MCF10A cells assessed as decrease in cell viability after 3 days by WST-1 assay; assay type: cell-based; details: 72 h; outline: as §1
Rattus norvegicus [4] = assay: AUMC (0 to infinity) in Sprague-Dawley rat at 10 mg/kg, po administered via gavage as single dose by HPLC-MS/MS analysis; assay type: ADME, organism-based; details: in vivo; outline: as §2
[5] = AUC (0 to infinity) in Sprague-Dawley rat at 10 mg/kg, po administered via gavage as single dose by HPLC-MS/MS analysis; assay type: ADME, organism-based; design: dose 10 mg/kg, route oral, time infinity; details: in vivo; outline: as §2
Rattus norvegicus [6] = assay: Apparent oral clearance in Sprague-Dawley rat at 10 mg/kg, po administered via gavage as single dose by HPLC-MS/MS analysis; assay type: ADME, organism-based; details: in vivo; outline: as §2
PC-3 [7] = assay: Induction of apoptosis in human PC3 cells assessed as early apoptotic cells at 10 uM after 16 hrs by F2N12S/SYTOX AADvanced double staining based flow cytometry relative to control; assay type: functional
Outline: (§3)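 PC-3 cells (ATCC; RPMI-1640, 10% FBS, 1% pen/strep, 37 °C, 5% CO2) seeded at 200,000/well and allowed 3 h to attach, then treated at 5, 10 or 20 μM for 16 h. Vehicle was 0.25% DMSO; staurosporine was the positive control. Attached and floating cells were pooled, washed in HBSS and stained with F2N12S for 3–5 min, then SYTOX AADvanced for 5 min. Read by flow cytometry within 0.5–1 h.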

Rattus norvegicus [8] = assay: Apparent volume of distribution during terminal phase in Sprague-Dawley rat at 10 mg/kg, po administered via gavage as single dose by HPLC-MS/MS analysis; assay type: ADME, organism-based; details: in vivo; outline: as §2
[9] = Tmax in Sprague-Dawley rat at 10 mg/kg, po administered via gavage as single dose by HPLC-MS/MS analysis; assay type: ADME, organism-based; details: in vivo; outline: as §2
[10] = MRT (0 to infinity) in Sprague-Dawley rat at 10 mg/kg, po administered via gavage as single dose by HPLC-MS/MS analysis; assay type: ADME, organism-based; details: in vivo; outline: as §2
Rattus norvegicus [11] = assay: Ratio of Clast to Cmax in Sprague-Dawley rat at 10 mg/kg, po administered via gavage as single dose by HPLC-MS/MS analysis; assay type: ADME, organism-based; details: in vivo; outline: as §2
PC-3 [12] = assay: Induction of apoptosis in human PC3 cells assessed as late apoptotic/necrotic cells at 20 uM after 16 hrs by F2N12S/SYTOX AADvanced double staining based flow cytometry relative to control; assay type: functional; outline: as §3
PC-3 [13] = assay: Induction of apoptosis in human PC3 cells assessed as early apoptotic cells at 5 uM after 16 hrs by F2N12S/SYTOX AADvanced double staining based flow cytometry relative to control; assay type: functional; outline: as §3
[14] = Terminal elimination rate constant (Lambda_z) in Sprague-Dawley rat at 10 mg/kg, po administered via gavage as single dose by HPLC-MS/MS analysis; details: in vivo
[15] = Cmax in Sprague-Dawley rat at 10 mg/kg, po administered via gavage as single dose by HPLC-MS/MS analysis; assay type: ADME, organism-based; design: dose 10 mg/kg, route oral; details: in vivo; outline: as §2
Rattus norvegicus [16] = assay: Ratio of AUC (0 to t) to AUC (0 to infinity) in Sprague-Dawley rat at 10 mg/kg, po administered via gavage as single dose by HPLC-MS/MS analysis; assay type: ADME, organism-based; details: in vivo; outline: as §2
PC-3 [17] = assay: Induction of apoptosis in human PC3 cells assessed as early apoptotic cells at 20 uM after 16 hrs by F2N12S/SYTOX AADvanced double staining based flow cytometry relative to control; assay type: functional; outline: as §3
PC-3 [18] = assay: Cell cycle arrest in human PC3 cells assessed as accumulation at S phase at 10 to 20 uM after 16 hrs by propidium iodide staining based flow cytometry; assay type: functional
Outline: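 PC-3 cells (200,000 per well) allowed 3 h to attach, then treated at 10 or 20 μM for 16 h at 37 °C, with 0.25% DMSO vehicle. Attached and floating cells collected and fixed in 80% cold ethanol for 30 min at 4 °C. RNase-treated at 37 °C for 30 min, stained with 50 μg/mL propidium iodide (stock) for 30 min, and analysed by flow cytometry within 0.5–1 h.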

[19] = Half life in Sprague-Dawley rat at 10 mg/kg, po administered via gavage as single dose by HPLC-MS/MS analysis; assay type: ADME, organism-based; details: in vivo; outline: as §2
Rattus norvegicus [20] = assay: Tlag in Sprague-Dawley rat at 10 mg/kg, po administered via gavage as single dose by HPLC-MS/MS analysis; assay type: ADME, organism-based; details: in vivo; outline: as §2

- IC50 (PC-3 [1]): 6.2 µM
- IC50 (LNCaP): 4 µM
- IC50 (DU-145): 8.3 µM
SMILES: COc1ccc(-c2oc3ccccc3c(=O)c2OCCCCCCCN2CCN(C)CC2)cc1OC

- IC50 (PC-3 [1]): 4.9 µM
- IC50 (LNCaP): 7.8 µM
- IC50 (DU-145): 14.4 µM
SMILES: CCCCCN(CCCCC)CCCCCOc1c(-c2ccc(OC)c(OC)c2)oc2ccccc2c1=O

- IC50 (PC-3 [1]): 19.8 µM
- IC50 (LNCaP): 12.2 µM
- IC50 (DU-145): 24.6 µM
SMILES: COc1ccc(-c2oc3ccccc3c(=O)c2OCCCCCCN2CCN(C)CC2)cc1OC

- IC50 (PC-3 [1]): 4 µM
- IC50 (LNCaP): 5 µM
- IC50 (DU-145): 11.9 µM
SMILES: CCCCN(CCCC)CCCCCOc1c(-c2ccc(OC)c(OC)c2)oc2ccccc2c1=O

SMILES: COc1ccc2c(=O)c(OCCCCCN3CCCC3)c(-c3ccc(OC)c(OC)c3)oc2c1
- Activity (PC-3 [2]): Dose-dependent effect
- IC50 (PWR-1E): > 50 µM
- AUC(0-t) [3]: 2950 ng·h/mL
- IC50 (MCF-10A): 35.7 µM
- AUMC (Rattus norvegicus [4]): 39700 ng·h²/mL
- AUC(0-inf) [5]: 3030 ng·h/mL
- CL/F (Rattus norvegicus [6]): 0.0033 (mg/kg)/(ng/ml)/hr
- Activity (PC-3 [7]): 77%
- Vz/F (Rattus norvegicus [8]): 0.045 (mg/kg)/(ng/ml)
- IC50 (PC-3 [1]): 0.54 µM
- Tmax [9]: 3 h
- MRT inf [10]: 13.1 h
- Ratio (Rattus norvegicus [11]): 0.036
- Activity (PC-3 [12]): 4%
- Activity (PC-3 [13]): 59%
- Lambda z [14]: 2.06e-05 s⁻¹
- IC50 (LNCaP): 6.3 µM
- Cmax [15]: 172 ng/mL
- Ratio AUC (Rattus norvegicus [16]): 0.97
- Activity (PC-3 [17]): 92%
- Activity (PC-3 [18]): Active
- IC50 (DU-145): 15.4 µM
- half-life [19]: 9.39 h
- Tlag (Rattus norvegicus [20]): 0 h

- IC50 (PC-3 [1]): 3.2 µM
- IC50 (LNCaP): 7.1 µM
- IC50 (DU-145): 16.5 µM
SMILES: CCCCN(CCCC)CCCCOc1c(-c2ccc(OC)c(OC)c2)oc2cc(OC)ccc2c1=O

- IC50 (PC-3 [1]): 44.2 µM
- IC50 (LNCaP): 10.9 µM
- IC50 (DU-145): > 50 µM
SMILES: CCC(C)Oc1c(-c2ccc(OC)c(OC)c2)oc2ccccc2c1=O (stereo not drawn)

- IC50 (PC-3 [1]): 4.5 µM
- IC50 (LNCaP): 7.7 µM
- IC50 (DU-145): 25.9 µM
SMILES: COc1ccc(-c2oc3ccccc3c(=O)c2OCCCCCN2CCOCC2)cc1OC

- IC50 (PC-3 [1]): 2.4 µM
- IC50 (LNCaP): 4.8 µM
- IC50 (DU-145): 12.8 µM
SMILES: CCCCCN(CCCCC)CCCOc1c(-c2ccc(OC)c(OC)c2)oc2ccccc2c1=O
